Assay [1] can be described thus: Inhibition of almond beta-glucosidase. More on the design: species or system Prunus dulcis. The method in brief:
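β-Glucosidase at 0.25–1 units per mL in 100 mM sodium phosphate buffer, pH 6.8, room temperature. p-Nitrophenyl glycopyranoside substrate at twice its Michaelis–Menten Km. Initial hydrolysis rates read spectrophotometrically at 405 nm. Compounds screened first at one concentration; actives retested at lower levels for IC50.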

Assay [2] is described as follows: Inhibition of Helix pomatia beta-mannosidase. In a few lines:
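β-Mannosidase at 0.25–1 units per mL in 100 mM sodium citrate, pH 6.4, room temperature. p-Nitrophenyl glycopyranoside substrate at twice its Michaelis–Menten Km. Initial velocities read at 405 nm. Compounds screened first at a single concentration; those active titrated lower for IC50.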

Assay [3] is described as follows: Inhibition of Bacillus stearothermophilus alpha-glucosidase. More on the design: species or system Geobacillus stearothermophilus. The method in brief:
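Bacillus stearothermophilus α-glucosidase at 0.25–1 units per mL in 100 mM sodium phosphate, pH 6.8, room temperature. Substrate is p-nitrophenyl glycopyranoside at twice Km, with Km 1.5 mM from a Michaelis–Menten fit. Initial hydrolysis rates read at 405 nm. Compounds screened first at a single high concentration; active ones retested at lower concentrations for IC50.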

Assay [4] can be described thus: Inhibition of yeast alpha-glucosidase. More on the design: species or system Saccharomyces cerevisiae. In a few lines: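 Yeast α-glucosidase at 0.25–1 units per mL in 100 mM sodium phosphate, pH 6.8, room temperature. p-Nitrophenyl glycopyranoside substrate at twice Km, with Km 0.19 mM from a Michaelis–Menten fit. Initial velocities monitored at 405 nm. Compounds screened first at a single concentration; actives titrated lower to get IC50.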

Assay [5] can be described thus: Inhibition of yeast alpha-glucosidase by Lineweaver-Burke double reciprocal plot. More on the design: species or system Saccharomyces cerevisiae.

18 molecules from ChEMBL document CHEMBL1139243, “Synthesis and biological evaluation of a 2-aryl polyhydroxylated pyrrolidine alkaloid-based library” (Bioorg Med Chem, 2008) can be followed below.

Molecules are shown by their SMILES. Some results are limits rather than exact numbers.

On to `COc1ccc(OC)c([C@H]2N[C@H](CO)[C@@H](O)[C@@H]2O)c1`, for which the IC50 in assay [1] is 169 µM; in assay [2], above 200 µM; in assay [3] it was 4 µM; in assay [4], 2.6 µM.

As for `COc1ccc([C@H]2N[C@H](CO)[C@@H](O)[C@@H]2O)cc1`, the IC50 in assay [1] turned out to be 122 µM; in assay [2], 21 µM; in assay [3], 8.8 µM; in assay [4] it was 0.5 µM.

Consider `COc1ccc([C@@H]2[C@@H](O)[C@H](O)[C@@H](CO)N2C)cc1`, for which the IC50 in assay [1] is above 200 µM; in assay [2], 61 µM; in assay [3], 9.2 µM; in assay [4], 38 µM.

On to `COc1ccc([C@@H]2N[C@@H](CO)[C@H](O)[C@H]2O)cc1`, for which the half-inhibitory concentration (IC50) in assay [1] was above 200 µM; in assay [2] it was above 200 µM; in assay [3] it was above 200 µM; in assay [4], 21 µM.

Take `COc1ccc([C@@H]2[C@@H](O)[C@H](O)[C@@H](CO)N2C)cc1OC`: the IC50 is above 200 µM in assay [1], above 200 µM in assay [2], 24 µM in assay [3] and 72 µM in assay [4].

For `COc1ccc(OC)c([C@@H]2[C@@H](O)[C@H](O)[C@@H](CO)N2C)c1`, the IC50 in assay [1], in assay [2], in assay [3] and in assay [4] was above 200 µM in each case.

Turning to `COc1ccc([C@@H]2[C@@H](O)[C@H](O)[C@@H](CO)N2C)c(OC)c1`, the IC50 in assay [1] was above 200 µM; in assay [2] it was 86 µM; in assay [3], above 200 µM; in assay [4] it was above 200 µM.

Consider `COc1cccc([C@H]2N[C@H](CO)[C@@H](O)[C@@H]2O)c1`, for which the values for the IC50 in assay [3] and in assay [4] were 31 µM and 2.4 µM, respectively.

With `OC[C@H]1N[C@H](c2ccccc2)[C@@H](O)[C@@H]1O`, the IC50 in assay [1] came out at 197 µM; in assay [2], 93 µM; in assay [3] it was 36 µM; in assay [4] it was 10 µM.

Turning to `COc1ccc([C@H]2N[C@H](CO)[C@@H](O)[C@@H]2O)c(OC)c1`, the IC50 in assay [1] stood at 96 µM; in assay [2] it was 172 µM; in assay [3], 8.4 µM; in assay [4], 7.8 µM.

For `COc1ccc([C@@H]2[C@@H](O)[C@H](O)[C@@H](CO)N2C)cc1O`, the IC50 in assay [1] is above 200 µM; in assay [2] it was 184 µM; in assay [3] it was above 200 µM; in assay [4], 28 µM.

Consider `COc1ccc([C@H]2[C@H](O)[C@@H](O)[C@H](CO)N2C)cc1`, for which the IC50 in assay [1], in assay [2], in assay [3] and in assay [4] was above 200 µM throughout.

As for `COc1ccc([C@@H]2N[C@@H](CO)[C@H](O)[C@H]2O)cc1OC`, the IC50 is above 200 µM in assay [1], above 200 µM in assay [2], above 200 µM in assay [3] and 6 µM in assay [4].

On to `CCCCN1[C@H](CO)[C@@H](O)[C@H](O)[C@H]1c1ccc(OC)c(O)c1`, for which the IC50 in assay [1], in assay [2], in assay [3] and in assay [4] was above 200 µM each time.

Consider `COc1ccc([C@H]2N[C@H](CO)[C@@H](O)[C@@H]2O)cc1OC`, for which the concentration for half-maximal inhibition (IC50) in assay [1] was 34 µM; in assay [2], 52 µM; in assay [3] it was 1.8 µM; in assay [4] it was 1.1 µM. Also, the Ki in assay [5] was 0.7 µM.

With `COc1ccc([C@@H]2N[C@@H](CO)[C@H](O)[C@H]2O)cc1O` [L-RADICAMINE A], the IC50 in assay [1] was above 200 µM; in assay [2] it was 113 µM; in assay [3], above 200 µM; in assay [4] it was above 200 µM.

For the molecule `COc1ccc([C@H]2N[C@H](CO)[C@@H](O)[C@@H]2O)cc1O` [RADICAMINE A], the IC50 in assay [1] was above 200 µM; in assay [2] it was 66 µM; in assay [3] it was 12 µM; in assay [4], 4.2 µM.

On to `OC[C@H]1N[C@H](c2ccc(O)cc2)[C@@H](O)[C@@H]1O` [RADICAMINE B], for which the IC50 was above 200 µM in assay [1], above 200 µM in assay [2], 10 µM in assay [3] and 24 µM in assay [4].

As usually defined, the IC50 is the concentration that gives 50% inhibition. A higher IC50 goes with lower potency. A word on the Ki: it is the dissociation constant of the complex between target and ligand, obtained from inhibition or displacement. Read a low Ki as higher affinity.
